Assay results reported in ChEMBL document CHEMBL4196006, “Aryl thiosemicarbazones for the treatment of trypanosomatidic infections” (Eur J Med Chem, 2018).
Activity calls are given as the source filed them. The calls are words filed in the database; no cut-off is given here.

Tests used:
[1] = tested on: THP-1; assay: Cytotoxicity against human THP1 cells assessed as decrease in viable cells after 72 hrs by MTT assay; format: cell-based; conditions: thp-1, 72 h
How it was run: (§1)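 THP-1-derived macrophages exposed to compounds for 72 h, tested at 100 μM or in dose-response; viability read by MTT colorimetric assay.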

[2] = biological target: Cytochrome P450 2C9 (Homo sapiens, UniProt P11712); assay: Inhibition of human microsomal CYP2C9 expressed in baculovirus infected BTI-TN-5B1-4 cells incubated for 30 mins by luciferase assay
Chain of Cytochrome P450 2C9 (P11712 whole entry): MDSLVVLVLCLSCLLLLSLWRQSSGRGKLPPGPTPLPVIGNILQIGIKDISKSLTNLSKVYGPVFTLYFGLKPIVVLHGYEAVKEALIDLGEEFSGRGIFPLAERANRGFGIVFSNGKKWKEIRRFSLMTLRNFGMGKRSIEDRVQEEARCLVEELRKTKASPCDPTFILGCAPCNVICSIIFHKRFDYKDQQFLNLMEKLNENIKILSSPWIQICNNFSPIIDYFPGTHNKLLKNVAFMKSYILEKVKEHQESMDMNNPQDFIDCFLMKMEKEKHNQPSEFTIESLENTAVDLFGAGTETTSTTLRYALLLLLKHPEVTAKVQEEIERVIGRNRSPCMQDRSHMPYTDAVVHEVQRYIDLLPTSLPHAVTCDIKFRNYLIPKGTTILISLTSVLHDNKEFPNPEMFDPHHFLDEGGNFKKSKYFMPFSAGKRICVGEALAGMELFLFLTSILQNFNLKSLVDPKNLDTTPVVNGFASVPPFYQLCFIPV

[3] = biological target: Cytochrome P450 3A4 (Homo sapiens, UniProt P08684); assay: Inhibition of human microsomal CYP3A4 expressed in baculovirus infected BTI-TN-5B1-4 cells incubated for 30 mins by luciferase assay; format: ADME
Chain of Cytochrome P450 3A4 (P08684 whole entry): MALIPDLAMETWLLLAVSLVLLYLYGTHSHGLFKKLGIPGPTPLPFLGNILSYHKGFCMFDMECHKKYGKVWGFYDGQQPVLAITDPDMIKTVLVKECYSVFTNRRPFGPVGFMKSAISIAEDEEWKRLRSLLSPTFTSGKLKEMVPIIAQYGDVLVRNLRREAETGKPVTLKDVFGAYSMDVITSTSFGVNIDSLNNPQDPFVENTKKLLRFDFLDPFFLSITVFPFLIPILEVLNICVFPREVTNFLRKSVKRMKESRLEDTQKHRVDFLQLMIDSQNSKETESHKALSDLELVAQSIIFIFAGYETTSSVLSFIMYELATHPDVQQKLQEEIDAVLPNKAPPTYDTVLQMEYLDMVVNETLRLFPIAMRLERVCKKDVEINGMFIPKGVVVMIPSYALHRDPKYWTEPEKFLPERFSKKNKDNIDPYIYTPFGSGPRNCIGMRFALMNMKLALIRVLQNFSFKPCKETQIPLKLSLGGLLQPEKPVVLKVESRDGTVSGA

[4] = tested on: U2OS; assay: Cytotoxicity against human U2OS cells assessed as decrease in viable cells after 72 hrs by cell number count in anti-T. cruzi high content imaging assay; conditions: u2os, 72 h
[5] = tested on: Trypanosoma brucei; assay: Antitrypanosomal activity against Trypanosoma brucei Lister 427 bloodstream form at 4 uM after 72 hrs by resazurin dye-based assay relative to control; format: functional
[6] = tested on: Trypanosoma brucei; assay: Antitrypanosomal activity against Trypanosoma brucei Lister 427 bloodstream form assessed as parasite growth inhibition at 50 uM after 72 hrs by SYBR Green assay relative to control; format: functional
[7] = tested on: Leishmania infantum; assay: Antileishmanial activity against Leishmania infantum amastigote form assessed as parasite growth inhibition at 50 uM after 72 hrs by steady-Glo reagent based assay relative to control; format: functional; conditions: read-out: GI
How it was run: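 Intramacrophage L. infantum amastigotes in THP-1-derived macrophages, tested at 50 μM or in dose-response. Plates held 72 h at 37 °C, 5% CO2. Medium was replaced by PBS, macrophages lysed, and parasites read by Steady-Glo luminescence. High-content imaging gave host cell number, infection ratio (infected/total cells) and parasites per infected cell. Values are means of at least two independent experiments.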

[8] = tested on: Trypanosoma cruzi; assay: Antitrypanosomal activity against Trypanosoma cruzi amastigote form infected in human U2OS cells assessed as parasite growth inhibition at 50 uM after 72 hrs relative to control; format: functional; conditions: read-out: GI
How it was run: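 U2OS monolayers grown for 24 h, then infected with tissue-derived trypomastigotes of T. cruzi Y strain. Compounds were added 24 h after infection at 50 μM (single-point) or in dose-response, with 72 h exposure. Plates were fixed, stained and analysed by high-content imaging; activity was normalized to infected and non-infected controls. Means of at least two experiments; benznidazole as reference.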

[9] = tested on: Trypanosoma brucei; assay: Antitrypanosomal activity against Trypanosoma brucei Lister 427 bloodstream form at 10 uM after 72 hrs by resazurin dye-based assay relative to control; format: functional
[10] = tested on: Trypanosoma brucei; assay: Potentiation of methotrexate-induced antitrypanosomal activity against Trypanosoma brucei Lister 427 bloodstream form at 10 uM after 72 hrs by resazurin dye-based assay relative to control; format: functional
[11] = biological target: T1, CYP1A2 (Homo sapiens, UniProt P05177); assay: Inhibition of human microsomal CYP1A2 expressed in baculovirus infected BTI-TN-5B1-4 cells at 10 uM incubated for 30 mins by luciferase assay relative to control; format: ADME
T1 sequence (P05177 whole entry): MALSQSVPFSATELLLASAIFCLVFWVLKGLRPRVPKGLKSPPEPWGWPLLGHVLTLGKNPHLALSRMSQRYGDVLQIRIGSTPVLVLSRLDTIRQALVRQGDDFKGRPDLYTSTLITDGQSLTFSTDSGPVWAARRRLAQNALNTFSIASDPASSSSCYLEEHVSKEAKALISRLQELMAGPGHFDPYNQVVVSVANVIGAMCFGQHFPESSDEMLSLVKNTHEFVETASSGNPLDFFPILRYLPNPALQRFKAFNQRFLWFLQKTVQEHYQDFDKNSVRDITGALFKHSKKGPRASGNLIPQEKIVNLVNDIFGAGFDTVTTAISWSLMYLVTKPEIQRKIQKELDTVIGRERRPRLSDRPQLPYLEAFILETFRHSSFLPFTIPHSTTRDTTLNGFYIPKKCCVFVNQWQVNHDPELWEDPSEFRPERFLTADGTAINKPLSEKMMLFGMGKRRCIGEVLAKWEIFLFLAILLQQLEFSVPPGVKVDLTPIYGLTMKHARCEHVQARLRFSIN
How it was run: (§2)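 CYP1A2, 2C9, 2C19, 2D6 and 3A4 in microsomes from baculovirus-infected insect cells, each with a P450-Glo luminogenic substrate. Inhibition read as loss of light; single-point at 10 μM, triplicate.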

[12] = tested on: Trypanosoma brucei; assay: Potentiation of methotrexate-induced antitrypanosomal activity against Trypanosoma brucei Lister 427 bloodstream form at 10 uM after 72 hrs by resazurin dye-based assay; format: functional
[13] = biological target: hERG (KCNH2) (Homo sapiens, UniProt Q12809); assay: Inhibition of human ERG at 10 uM incubated for 2 hrs by fluorescence polarisation assay relative to control
Chain of hERG (KCNH2) (Q12809 whole entry): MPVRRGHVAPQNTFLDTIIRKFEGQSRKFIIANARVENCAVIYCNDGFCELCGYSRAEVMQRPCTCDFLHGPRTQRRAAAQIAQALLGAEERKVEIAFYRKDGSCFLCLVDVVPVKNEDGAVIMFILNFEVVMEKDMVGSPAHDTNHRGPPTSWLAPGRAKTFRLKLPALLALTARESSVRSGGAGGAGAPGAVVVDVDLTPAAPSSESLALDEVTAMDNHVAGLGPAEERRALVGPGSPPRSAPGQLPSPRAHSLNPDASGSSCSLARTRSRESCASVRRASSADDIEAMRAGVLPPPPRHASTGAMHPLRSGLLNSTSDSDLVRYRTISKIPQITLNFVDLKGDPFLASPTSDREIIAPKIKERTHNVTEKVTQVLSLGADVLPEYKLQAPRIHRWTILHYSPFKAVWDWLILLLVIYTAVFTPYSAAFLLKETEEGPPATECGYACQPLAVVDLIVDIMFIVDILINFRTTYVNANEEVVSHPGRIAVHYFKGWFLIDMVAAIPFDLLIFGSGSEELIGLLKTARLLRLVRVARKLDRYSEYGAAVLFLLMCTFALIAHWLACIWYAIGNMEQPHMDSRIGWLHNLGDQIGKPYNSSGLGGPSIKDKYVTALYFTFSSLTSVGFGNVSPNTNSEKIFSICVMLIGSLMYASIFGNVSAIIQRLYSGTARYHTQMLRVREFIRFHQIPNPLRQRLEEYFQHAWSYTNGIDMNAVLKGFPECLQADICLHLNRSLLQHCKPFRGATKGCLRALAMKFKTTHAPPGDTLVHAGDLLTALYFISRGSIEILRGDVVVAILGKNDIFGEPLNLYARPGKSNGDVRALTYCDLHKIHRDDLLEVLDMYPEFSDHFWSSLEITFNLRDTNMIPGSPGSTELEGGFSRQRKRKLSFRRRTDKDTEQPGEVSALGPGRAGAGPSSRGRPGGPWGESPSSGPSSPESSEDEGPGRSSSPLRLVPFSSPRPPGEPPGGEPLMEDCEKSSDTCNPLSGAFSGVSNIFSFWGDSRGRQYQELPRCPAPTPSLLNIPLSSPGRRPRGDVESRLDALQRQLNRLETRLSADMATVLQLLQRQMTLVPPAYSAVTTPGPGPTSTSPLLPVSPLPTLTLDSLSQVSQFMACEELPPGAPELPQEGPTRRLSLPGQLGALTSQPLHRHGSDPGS

[14] = biological target: CYP2C9 (Homo sapiens, UniProt P11712); assay: Inhibition of human microsomal CYP2C9 expressed in baculovirus infected BTI-TN-5B1-4 cells at 10 uM incubated for 30 mins by luciferase assay relative to control; format: ADME; how it was run: as §2
Chain of CYP2C9 (P11712 whole entry): as the sequence (P11712 whole entry) above

[15] = biological target: CYP2C19 (Homo sapiens, UniProt P33261); assay: Inhibition of human microsomal CYP2C19 expressed in baculovirus infected BTI-TN-5B1-4 cells at 10 uM incubated for 30 mins by luciferase assay relative to control; format: ADME; how it was run: as §2
Chain of CYP2C19 (P33261 whole entry): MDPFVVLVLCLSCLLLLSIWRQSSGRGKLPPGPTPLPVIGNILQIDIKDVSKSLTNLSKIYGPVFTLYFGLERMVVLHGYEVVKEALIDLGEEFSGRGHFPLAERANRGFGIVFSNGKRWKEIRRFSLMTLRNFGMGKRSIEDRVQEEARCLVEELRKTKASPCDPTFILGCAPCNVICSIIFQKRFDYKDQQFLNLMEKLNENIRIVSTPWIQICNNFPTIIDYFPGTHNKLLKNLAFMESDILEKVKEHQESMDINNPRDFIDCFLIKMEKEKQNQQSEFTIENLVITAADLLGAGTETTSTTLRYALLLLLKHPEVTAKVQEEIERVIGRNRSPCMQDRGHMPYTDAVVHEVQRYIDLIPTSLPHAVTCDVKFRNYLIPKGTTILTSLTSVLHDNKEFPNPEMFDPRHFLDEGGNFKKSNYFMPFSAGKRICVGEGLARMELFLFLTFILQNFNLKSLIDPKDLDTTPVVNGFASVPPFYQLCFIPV

[16] = biological target: CYP2D6 (Homo sapiens, UniProt P10635); assay: Inhibition of human microsomal CYP2D6 expressed in baculovirus infected BTI-TN-5B1-4 cells at 10 uM incubated for 30 mins by luciferase assay relative to control; format: ADME; how it was run: as §2
Chain of CYP2D6 (P10635 whole entry): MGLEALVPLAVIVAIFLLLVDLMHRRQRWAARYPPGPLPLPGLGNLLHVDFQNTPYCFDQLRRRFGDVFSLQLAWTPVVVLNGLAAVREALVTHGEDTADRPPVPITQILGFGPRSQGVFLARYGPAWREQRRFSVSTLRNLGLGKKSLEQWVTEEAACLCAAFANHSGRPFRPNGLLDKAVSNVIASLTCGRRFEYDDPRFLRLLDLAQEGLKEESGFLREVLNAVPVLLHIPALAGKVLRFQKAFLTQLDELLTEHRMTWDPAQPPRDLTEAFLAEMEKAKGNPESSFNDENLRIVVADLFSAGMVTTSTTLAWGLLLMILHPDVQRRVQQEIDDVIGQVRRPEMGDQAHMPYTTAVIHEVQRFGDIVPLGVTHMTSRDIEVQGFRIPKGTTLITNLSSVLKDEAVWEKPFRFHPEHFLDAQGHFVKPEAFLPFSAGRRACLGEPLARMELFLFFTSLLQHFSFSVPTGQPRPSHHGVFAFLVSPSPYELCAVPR

[17] = biological target: CYP3A4 (Homo sapiens, UniProt P08684); assay: Inhibition of human microsomal CYP3A4 expressed in baculovirus infected BTI-TN-5B1-4 cells at 10 uM incubated for 30 mins by luciferase assay relative to control; format: ADME; how it was run: as §2
Chain of CYP3A4 (P08684 whole entry): as the sequence (P08684 whole entry) above

[18] = biological target: Aurora kinase B (Homo sapiens, UniProt Q96GD4); assay: Inhibition of recombinant full-length human aurora B kinase expressed in baculovirus system at 10 uM using MBP as substrate incubated for 45 mins by ADP-glo kinase assay; conditions: probe MBP
Chain of Aurora kinase B (Q96GD4 whole entry): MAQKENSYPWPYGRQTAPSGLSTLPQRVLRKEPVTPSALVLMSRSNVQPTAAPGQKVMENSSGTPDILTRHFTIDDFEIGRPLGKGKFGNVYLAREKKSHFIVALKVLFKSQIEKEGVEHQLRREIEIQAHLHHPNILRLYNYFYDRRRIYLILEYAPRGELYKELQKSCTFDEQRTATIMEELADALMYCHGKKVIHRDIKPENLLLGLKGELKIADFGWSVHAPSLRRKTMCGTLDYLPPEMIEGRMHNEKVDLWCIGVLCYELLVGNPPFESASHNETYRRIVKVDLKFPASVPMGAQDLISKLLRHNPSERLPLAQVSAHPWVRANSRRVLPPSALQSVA
How it was run: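 Aurora B activity measured as ADP formation via coupled luciferase ADP-Glo luminescence; single-point at 10 μM, triplicate.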

[19] = Cytotoxicity against human 786-O cells assessed as inhibition of mitochondrial viability at 10 uM after 6 hrs by CMXRos staining based assay relative to control; format: cell-based, 786-0; conditions: read-out: INH
How it was run: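 Mitochondrial toxicity monitored by MitoTracker Red CMXRos uptake and high-content imaging; compound at 10 μM, triplicate.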

[20] = Cytotoxicity against human THP1 cells assessed as viable cells at 100 uM after 72 hrs by MTT assay relative to control; format: cell-based, THP-1; conditions: read-out: Activity; how it was run: as §1
[21] = Cytotoxicity against human U2OS cells assessed as viable cells at 50 uM after 72 hrs by MTT assay relative to control; format: cell-based; conditions: read-out: Activity
[22] = biological target: T2, Pteridine reductase, putative (Trypanosoma brucei) (UniProt Q581W1); assay: Inhibition of Trypanosoma brucei PTR1 at 50 uM using H2B as substrate in presence of NADPH by photometric analysis relative to control
T2 sequence (whole entry): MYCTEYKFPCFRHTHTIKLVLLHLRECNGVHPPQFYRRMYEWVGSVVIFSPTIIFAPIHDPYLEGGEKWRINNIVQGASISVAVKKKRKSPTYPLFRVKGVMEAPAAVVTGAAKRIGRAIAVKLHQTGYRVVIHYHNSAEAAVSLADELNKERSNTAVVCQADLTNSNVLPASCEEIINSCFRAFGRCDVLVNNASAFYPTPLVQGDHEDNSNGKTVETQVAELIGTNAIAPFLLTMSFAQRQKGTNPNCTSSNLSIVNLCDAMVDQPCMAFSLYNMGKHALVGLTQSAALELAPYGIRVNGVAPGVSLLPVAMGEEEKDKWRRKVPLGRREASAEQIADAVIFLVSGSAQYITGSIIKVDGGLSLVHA

[23] = biological target: T3, Pteridine reductase 1 (Leishmania major) (UniProt Q01782); assay: Inhibition of Leishmania major PTR1 at 50 uM using H2B as substrate in presence of NADPH by photometric analysis relative to control
T3 sequence (whole entry): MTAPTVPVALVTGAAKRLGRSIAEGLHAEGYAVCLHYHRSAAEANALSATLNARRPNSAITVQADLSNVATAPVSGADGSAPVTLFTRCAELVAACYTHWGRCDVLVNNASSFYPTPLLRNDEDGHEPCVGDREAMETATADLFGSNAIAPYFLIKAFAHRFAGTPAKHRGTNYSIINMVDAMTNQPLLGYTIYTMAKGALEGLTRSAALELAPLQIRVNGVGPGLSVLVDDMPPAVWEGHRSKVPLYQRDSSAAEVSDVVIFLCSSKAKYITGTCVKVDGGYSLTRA

[24] = tested on: A549; assay: Cytotoxicity against human A549 cells assessed as growth inhibition at 10 uM after 48 hrs by CellTiter-Glo assay relative to control; values are per cent of control; conditions: a549, 48 h, 10 µM
[25] = Cytotoxicity against human WI38 cells assessed as growth inhibition at 10 uM after 48 hrs by CellTiter-Glo assay relative to control; values are per cent of control; conditions: WI38 cells
[26] = Cytotoxicity against human A549 cells assessed as growth inhibition at 10 uM after 48 hrs by CellTiter-Glo assay relative to control; values are per cent of control; conditions: A549 cells
[27] = tested on: WI-38; assay: Cytotoxicity against human WI38 cells assessed as growth inhibition at 10 uM after 48 hrs by CellTiter-Glo assay relative to control; values are per cent of control; conditions: wi-38, 48 h, 10 µM

SMILES | growth inhibition (GI) [6] | inhibition of growth at 50 µM [7] [%] | inhibition of growth at 50 µM [8] [%] | Activity [9] [%] | Activity [10] [%] | inhibition at 0.5 h, 10 µM [11] [%] | PF [12] | inhibition at 2 h, 10 µM [13] [%] | inhibition at 0.5 h, 10 µM [14] [%] | inhibition at 0.5 h, 10 µM [15] [%] | inhibition at 0.5 h, 10 µM [16] [%] | inhibition at 0.5 h, 10 µM [17] [%] | inhibition at 0.75 h, 10 µM [18] [%] | cytotoxicity at 6 h, 10 µM [19] [%] | viability at 72 h, 100 µM [20] [%] | viability at 72 h, 50 µM [21] [%] | inhibition [22] | inhibition [23] [%] | cell growth (% of control) [24] [%] | cell growth (% of control) at 48 h, 10 µM [25] [%] | further results
O=C(Cn1ccnc1[N+](=O)[O-])NCc1ccccc1 [BENZNIDAZOLE] |  |  |  |  |  |  |  |  |  |  |  |  |  |  |  |  |  |  |  |  | CC50 [1]: Non-Toxic; IC50 [2]: > 100 µM; IC50 [3]: 98.2 µM; CC50 [4]: Non-Toxic
CN(Cc1cnc2nc(N)nc(N)c2n1)c1ccc(C(=O)N[C@@H](CCC(=O)O)C(=O)O)cc1 [METHOTREXATE] |  |  |  |  |  |  |  |  |  |  |  |  |  |  |  |  |  |  |  |  | Activity [5]: 24.25%
NC(=S)N/N=C/c1ccccc1[N+](=O)[O-] | inactive | 30.6 | 27.4 | 1.5 | 29.17 | 61.6 | 1.13 | -1.03 | -4.92 | -40.6 | -2.93 | -13.9 | -22.8 | -3.98 | 59.7 | 20.4 | 14.8% | 10.6 | 158.95 | 120 | 
COc1cccc(OC)c1/C=N/NC(N)=S | inactive | 25.3 | 74.3 | 8.83 | 21.83 | 34.3 | 0.66 | -1.27 | -9.43 | -44.2 | 0.08 | -14.8 | -18.2 | -12.3 | 76.8 | 21.7 | 4.77% | 4.04 | 162.27 | 114 | 
CN(C)c1ccc(/C=N/N=C(/N)S)c2ccccc12 |  | 58.3 | 8.05 | 26.17 | 63.83 | 98.4 | 1.27 | 43 | 10 | 21.7 | 57.9 | 22.8 | 0.89 | -1.7 | 9.31 | 99.5 | inactive | 5.85 |  |  | inhibition of growth at 50 µM ([6]; Lister 427, 72 h, read-out: GI): 6.33%; cell growth (% of control) at 48 h, 10 µM [26]: 122%; cell growth (% of control) [27]: 162.08%
